Folding enthalpy and Tm data for 38 sequences are collected here from the array DNA melting data of Ke et al. (doi:10.1101/2024.01.08.574731).

Data set [1] can be described thus: folding enthalpy; higher = less favourable; fluorescence melt of hairpins on a sequencing array, two-state fit. Particulars: sodium 0.088 M. Put shortly: (§1)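 On a sequenced MiSeq flow cell, library hairpins with annealed Cy3 and quencher oligos were imaged for Cy3 fluorescence in 2.5 °C steps up to 60 °C, in 50 mM Na-HEPES pH 8.0, 25 mM NaCl. Normalisation used pre-quench Cy3 and control constructs. Bootstrapped two-state fits gave melting temperature and folding enthalpy, combined by inverse variance across four replicates and with fitted temperatures raised by 9.35 °C to match UV melts.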

Data set [2] is described as follows: melting temperature; fluorescence melt of hairpins on a sequencing array, two-state fit, raised by 9.35 °C to match UV melts. Particulars: sodium 0.088 M. Put shortly:
as §1

On to GCGCGGCGAAAGCGGTGC ((.(.((....)).).)), for which the folding enthalpy in data set [1] was -31.2 kcal/mol. In addition, the Tm in data set [2] worked out at 65.2 °C.

For GCGCGGCGAAAGCTGGGC ((.(.((....)).).)), the folding enthalpy in data set [1] was -32.4 kcal/mol. Further, the Tm in data set [2] is 67.2 °C.

As for GCGCGGTCGAAAGACCGC (((..(((....)))))), the folding enthalpy in data set [1] was -5.31 kcal/mol. The Tm in data set [2] is 67 °C.

Turning to GCGCGTCGAAAGACCGC (((.(((....)))))), the folding enthalpy in data set [1] is -32.8 kcal/mol. Further, the Tm in data set [2] turned out to be 67.3 °C.

Consider GCGCGTCGAAAGACTCGC (((.(((....))).))), for which the folding enthalpy in data set [1] was -38.7 kcal/mol. For the same sequence, the Tm in data set [2] was 58.4 °C.

For the sequence GCGCGTGGAAACATGCGC ((((.((....)).)))), the folding enthalpy in data set [1] is -40.2 kcal/mol. Also, in data set [2], the Tm turned out to be 67.9 °C.

Consider GCGCGTTCGAAAGAACGC (((..(((....)))))), for which the folding enthalpy in data set [1] was -6.28 kcal/mol. The Tm in data set [2] stood at 68 °C.

For the sequence GCGCTACGAAAGTACGC (((.(((....)))))), the folding enthalpy in data set [1] was -32.2 kcal/mol. Also, in data set [2], the Tm was found to be 55.3 °C.

As for GCGCTAGGAAACTGGTGC ((.(.((....)).).)), in data set [1], the folding enthalpy was -28.9 kcal/mol. The Tm in data set [2] came to 44.3 °C.

As to GCGCTCCGAAAGGAACGC (((.(((....))).))), in data set [1], the folding enthalpy is -46.8 kcal/mol. For the same sequence, the Tm in data set [2] was found to be 65 °C.

Consider GCGCTCGAAAGAGCTCGC ((((((....)))..))), for which the folding enthalpy in data set [1] is -14.4 kcal/mol. Moreover, in data set [2], the Tm stood at 47.8 °C.

For the sequence GCGCTCGGAAACGAACGC (((.(((....))).))), the folding enthalpy in data set [1] is -38.5 kcal/mol. Moreover, the Tm in data set [2] is 55.7 °C.

Turning to GCGCTGCCGAAAGGCCGC (((..(((....)))))), in data set [1], the folding enthalpy is -17.8 kcal/mol. Further, the Tm in data set [2] stood at 58.5 °C.

With GCGCTGCGAAAGCAAAGC ((..(((....)))..)), in data set [1], the folding enthalpy was -17.7 kcal/mol. The Tm in data set [2] came to 60 °C.

In the case of GCGCTGCGAAAGCAACGC (((.(((....))).))), the folding enthalpy in data set [1] was -49 kcal/mol. For the same sequence, in data set [2], the Tm was 61.5 °C.

Regarding GCGCTGCGAAAGCACCGC (((.(((....))).))), the folding enthalpy in data set [1] is -46.8 kcal/mol. For the same sequence, the Tm in data set [2] is 53.9 °C.

For the sequence GCGCTGCGAAAGCACTGC ((..(((....)))..)), the folding enthalpy in data set [1] was -16.8 kcal/mol. In addition, the Tm in data set [2] worked out at 41 °C.

As to GCGCTGCGAAAGCCACGC (((..((....))..))), in data set [1], the folding enthalpy is -19.7 kcal/mol. In addition, in data set [2], the Tm worked out at 52.7 °C.

On to GCGCTGCGAAAGCCCCGC (((..((....))..))), for which the folding enthalpy in data set [1] was -22.5 kcal/mol. Further, in data set [2], the Tm was 41.5 °C.

For the sequence GCGCTGCGAAAGCCGAGC ((.(.((....)).).)), in data set [1], the folding enthalpy is -23.2 kcal/mol. For the same sequence, the Tm in data set [2] was 50.8 °C.

For GCGCTGCGAAAGCCGGGC ((.(.((....)).).)), the folding enthalpy in data set [1] is -20.5 kcal/mol. Further, the Tm in data set [2] is 50.9 °C.

Regarding GCGCTGCGAAAGCGCCGC (((..((....))..))), the folding enthalpy in data set [1] is -9.61 kcal/mol. Also, the Tm in data set [2] came to 61.6 °C.

As to GCGCTGCGAAAGCGTCGC (((..((....))..))), the folding enthalpy in data set [1] was -25.4 kcal/mol. For the same sequence, the Tm in data set [2] was 59.7 °C.

Regarding GCGCTGGCGAAAGCCCGC (((..(((....)))))), the folding enthalpy in data set [1] is -17 kcal/mol. Also, the Tm in data set [2] stood at 55.5 °C.

As for GCGCTGGGAAACCAACGC (((.(((....))).))), the folding enthalpy in data set [1] is -47.8 kcal/mol. Further, in data set [2], the Tm was determined as 52.7 °C.

Turning to GCGCTTCCGAAAGGACGC (((..(((....)))))), the folding enthalpy in data set [1] was -20.3 kcal/mol. Moreover, the Tm in data set [2] is 52 °C.

As to GCGCTTGGAAACAAGCAC (.(((((....))))).), the folding enthalpy in data set [1] was -15.2 kcal/mol. Further, the Tm in data set [2] worked out at 45.7 °C.

As for GCGCTTGGAAACAGGTGC ((.(.((....)).).)), the folding enthalpy in data set [1] is -28.5 kcal/mol. Further, in data set [2], the Tm came out at 40.6 °C.

As to GCGGAACCCCGC ((((....)))), the folding enthalpy in data set [1] was -21 kcal/mol. In addition, the Tm in data set [2] was determined as 51.3 °C.

With GCGGAACCCGC ((((...)))), in data set [1], the folding enthalpy was -20.8 kcal/mol. In addition, in data set [2], the Tm came to 53.8 °C.

For the sequence GCGGAACCGAAAGGTCGC (((..(((....)))))), in data set [1], the folding enthalpy was -27.7 kcal/mol. The Tm in data set [2] came to 54.7 °C.

Take GCGGAAGGAAACTTCCAC (.(((((....))))).): the folding enthalpy in data set [1] was -15.9 kcal/mol. The Tm in data set [2] is 37.4 °C.

GCGGAATCCGC ((((...)))): in data set [1], the folding enthalpy is -23.4 kcal/mol. Also, the Tm in data set [2] amounted to 51.7 °C.

Take GCGGACACCGC ((((...)))): in data set [1], the folding enthalpy is -26.3 kcal/mol. The Tm in data set [2] came to 56.2 °C.

As for GCGGACCCCCGC ((((....)))), in data set [1], the folding enthalpy was -34.6 kcal/mol. The Tm in data set [2] amounted to 53.3 °C.

On to GCGGACGAAAGTCATCGC ((((((....)))..))), for which the folding enthalpy in data set [1] was -25.7 kcal/mol. For the same sequence, in data set [2], the Tm was 50.1 °C.

On to GCGGACGAAAGTCCCGC ((((((....))).))), for which the folding enthalpy in data set [1] was -20.8 kcal/mol. The Tm in data set [2] is 67.1 °C.

For the sequence GCGGACGAAAGTCGCCGC ((((((....)))..))), the folding enthalpy in data set [1] is -18.1 kcal/mol. In data set [2], the Tm stood at 52.4 °C.
